The text below walks through data of ChEMBL document CHEMBL3525985, “Regiospecificity and stereospecificity of human UDP-glucuronosyltransferases in the glucuronidation of estriol, 16-epiestriol, 17-epiestriol, and 13-epiestradiol” (Drug Metab Dispos, 2013).

For orientation: Km means the substrate concentration at which the rate is half of its maximum. For orientation: Vmax means the top rate of the reaction or transport when substrate is in excess.

What all share (assay type): ADME
Series [1] is described as follows: Drug metabolism in human intestine microsomes assessed as estriol-3-glucuronide formation after 15 to 60 mins by Michaelis-Menten equation analysis in presence of UDPGA. The method, boiled down: (§1)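 Pooled human intestine microsomes (6 donors), 0.5 or 10 µg, with alamethicin at 5% of total protein. Incubated with 50 mM phosphate pH 7.4, 10 mM MgCl₂, 5 mM UDPGA and 10% DMSO for 15–60 min at 37°C. Each glucuronide regioisomer quantified by HPLC, in triplicate, with substrate consumption at or below 10%.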

Series [2] deals with T1, UDP-glucuronosyltransferase 2B4 (Homo sapiens, UniProt P06133).
T1 sequence (P06133 whole entry): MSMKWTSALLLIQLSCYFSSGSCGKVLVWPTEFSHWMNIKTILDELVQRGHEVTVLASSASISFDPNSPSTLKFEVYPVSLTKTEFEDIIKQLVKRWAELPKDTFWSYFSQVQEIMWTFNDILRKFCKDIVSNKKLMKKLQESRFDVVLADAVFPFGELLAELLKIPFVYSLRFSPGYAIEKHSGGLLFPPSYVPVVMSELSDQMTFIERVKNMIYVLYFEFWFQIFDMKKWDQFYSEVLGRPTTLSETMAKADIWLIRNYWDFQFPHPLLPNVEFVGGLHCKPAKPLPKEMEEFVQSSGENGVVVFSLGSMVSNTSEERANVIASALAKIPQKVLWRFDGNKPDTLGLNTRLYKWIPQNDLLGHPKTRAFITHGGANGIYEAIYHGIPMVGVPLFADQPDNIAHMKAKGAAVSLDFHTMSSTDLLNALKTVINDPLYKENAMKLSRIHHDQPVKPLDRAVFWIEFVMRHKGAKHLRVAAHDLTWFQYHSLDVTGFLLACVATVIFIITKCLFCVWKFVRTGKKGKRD
The experiment in a line: Drug metabolism assessed as recombinant human C-terminal His-tagged UGT2B4-mediated 13-epiestradiol-17-glucuronide formation at 200 uM after 15 to 60 mins by HPLC analysis in presence of UDPGA. Conditions: recombinant enzyme. The method in brief:
(§2)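 Screening at a single substrate concentration of 200 μM, in triplicate. The reaction used 5 or 50 µg of UGT-enriched insect cell membranes in 50 mM phosphate pH 7.4 with 10 mM MgCl₂ and 5 mM UDPGA, 10% final DMSO. Incubation was 15–60 min at 37°C. Perchloric acid stopped the reaction and supernatants were analysed by HPLC. Controls lacked UDPGA. Rates were normalized to relative UGT expression level.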

The nature of series [3]: Drug metabolism in human intestine microsomes assessed as 17-epiestriol-16-glucuronide formation after 15 to 60 mins by Michaelis-Menten equation analysis in presence of UDPGA. The method, boiled down:
as §1

Series [4] has as its target T1, UDP-glucuronosyltransferase 2B4. The experiment in a line: Drug metabolism assessed as recombinant human C-terminal His-tagged UGT2B4-mediated 17-epiestriol-17-glucuronide formation at 200 uM after 15 to 60 mins by HPLC analysis in presence of UDPGA. Conditions: recombinant enzyme. The method, boiled down:
as §2

In series [5] the target is T2, UDP-glucuronosyltransferase 2B7 (Homo sapiens, UniProt P16662).
T2 sequence (P16662 whole entry): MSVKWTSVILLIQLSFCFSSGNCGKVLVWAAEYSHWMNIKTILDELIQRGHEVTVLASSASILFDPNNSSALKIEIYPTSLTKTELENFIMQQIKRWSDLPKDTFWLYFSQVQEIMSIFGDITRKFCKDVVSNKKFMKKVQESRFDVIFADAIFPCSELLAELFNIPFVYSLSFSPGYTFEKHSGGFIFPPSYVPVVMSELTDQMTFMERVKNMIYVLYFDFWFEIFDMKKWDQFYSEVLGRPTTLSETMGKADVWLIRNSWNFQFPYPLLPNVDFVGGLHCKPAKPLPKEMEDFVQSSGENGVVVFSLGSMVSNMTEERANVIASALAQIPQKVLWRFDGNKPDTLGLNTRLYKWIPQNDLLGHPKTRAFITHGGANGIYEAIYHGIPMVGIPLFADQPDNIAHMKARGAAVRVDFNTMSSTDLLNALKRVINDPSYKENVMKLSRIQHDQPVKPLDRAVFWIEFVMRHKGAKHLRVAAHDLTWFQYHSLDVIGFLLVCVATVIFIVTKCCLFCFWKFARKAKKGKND
The experiment in a line: Drug metabolism assessed as recombinant human C-terminal His-tagged UGT2B7-mediated 17-epiestriol-17-glucuronide formation at 4 mg after 5 hrs by NMR spectroscopic analysis in presence of UDPGA. Conditions: recombinant enzyme. The method, boiled down:
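Preparative biosynthesis: 4 mg 17-epiestriol with fresh UGT2B7-enriched insect-cell homogenate (about 500 mg total protein) in 25 ml. Contained 50 mM phosphate pH 7.4, 10 mM MgCl₂, 50 mM UDPGA and 10% DMSO. Glucuronides fractionated by HPLC with 0.1% HCOOH eluent and 280 nm UV, then concentrated and lyophilized for NMR.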

For series [6], the system named is Liver microsome. The experiment in a line: Drug metabolism in human liver microsomes assessed as 17-epiestriol-17-glucuronide formation after 15 to 60 mins by Michaelis-Menten equation analysis in presence of UDPGA. The method, boiled down:
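Pooled human liver microsomes (30 donors), 0.5 or 10 µg, with alamethicin at 5% of total protein. Incubated with 50 mM phosphate pH 7.4, 10 mM MgCl₂, 5 mM UDPGA and 10% DMSO for 15–60 min at 37°C. Each glucuronide regioisomer quantified by HPLC, in triplicate, with substrate consumption at or below 10%.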
For orientation: Liver microsomes are vesicles of endoplasmic reticulum, rich in cytochrome P450 enzymes.

Series [7] is described as follows: Drug metabolism in human intestine microsomes assessed as 17-epiestriol-17-glucuronide formation after 15 to 60 mins by Michaelis-Menten equation analysis in presence of UDPGA. The method in brief:
as §1

In the case of `C[C@]12CC[C@@H]3c4ccc(O)cc4CC[C@H]3[C@@H]1C[C@@H](O)[C@@H]2O` [ESTRIOL], in series [1], the Michaelis constant (Km) was 75 µM and the Vmax is 839 pmol/min/mg.
In the case of `C[C@@]12CC[C@@H]3c4ccc(O)cc4CC[C@H]3[C@@H]1CC[C@@H]2O`, in series [2], the Drug metabolism result is “metabolite_detected”.
Regarding `C[C@]12CC[C@@H]3c4ccc(O)cc4CC[C@H]3[C@@H]1C[C@@H](O)[C@H]2O`, the Michaelis-Menten constant (Km) in series [3] came to 820 µM; in series [6] it was 21 µM; in series [7] it was 1.3 µM. For the same compound, the figures for the maximum rate (Vmax) in series [3], in series [6] and in series [7] were 266 pmol/min/mg, 5425 pmol/min/mg and 1633 pmol/min/mg, respectively. Further, the Drug metabolism result in series [4] and in series [5] was “metabolite_detected” throughout.
